The values below come from ChEMBL document CHEMBL1240328, “Selective compounds define Hsp90 as a major inhibitor of apoptosis in small-cell lung cancer” (Nat Chem Biol, 2007).

Test [1] deals with Heat shock protein HSP 90-beta (Homo sapiens) (UniProt P08238). Description: Inhibition of HSP90-mediated antiapoptotic activity in human NCI-H69 cells assessed as increase in apoptotic cell population at 0.2 to 1 uM after 72 hrs by FACS analysis relative to control. The test is classed as cell-based. Background: A flow cytometer gives signals particle by particle.
Test [2] has the same target. Description: Inhibition of HSP90-mediated antiapoptotic activity in human NCI-H526 cells assessed as induction of PARP cleavage at 10 uM after 24 hrs by Western blot analysis. In kind it is cell-based. The procedure, abridged: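 NCI-H526 cells at 60–70% confluence were exposed to drug or DMSO for 24 h. Lysed in 50 mM Tris pH 7.4, 150 mM NaCl, 1% NP-40, with protein measured by BCA. 20–100 µg run on SDS-PAGE and blotted to nitrocellulose. Probed with cleaved-protein antibodies and peroxidase secondary at 1:5,000, with β-actin as loading control.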

Test [3] has the same target. Put plainly: Inhibition of HSP90-mediated antiapoptotic activity in human NCI-H526 cells assessed as subG1 accumulation at 25 uM after 72 hrs by propidium iodide staining-based flow cytometry. The test is classed as cell-based. The gist of the method: (§1)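 SCLC cells treated for 72 h with graded doses. Mitochondrial membrane potential read by flow cytometry after JC-1 staining, with green-only emission indicating depolarization. Sub-G1 DNA content read after propidium iodide staining. CCCP used as positive control. n = 3 repeat experiments.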

Test [4] has the same target. Description: Inhibition of HSP90-mediated antiapoptotic activity in human NCI-N417 cells assessed as subG1 accumulation at 2.5 uM after 72 hrs by propidium iodide staining-based flow cytometry. The test is classed as cell-based. The note with it: NCI-H417. The procedure, abridged: (§2)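 Asynchronously growing cells were treated with compound, stained with propidium iodide and analysed by flow cytometry. The read-out was the percentage of cells with sub-G1 DNA content.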

Test [5] has the same target. Put plainly: Inhibition of HSP90-mediated antiapoptotic activity in human NCI-N417 cells assessed as subG1 accumulation at 15 uM after 72 hrs by propidium iodide staining-based flow cytometry. The test is classed as cell-based. The note with it: NCI-H417. The procedure, abridged: as §2
The target is the same in test [6]. Description: Inhibition of HSP90-mediated antiapoptotic activity in human NCI-N417 cells assessed as subG1 accumulation at 25 uM after 72 hrs by propidium iodide staining-based flow cytometry. In kind it is cell-based. The note with it: NCI-H417. The procedure, abridged:
as §2

Test [7] shares this target. Put plainly: Inhibition of HSP90-mediated antiapoptotic activity in human NCI-H187 cells assessed as subG1 accumulation at 2.5 uM after 72 hrs by propidium iodide staining-based flow cytometry. The test is classed as cell-based. The procedure, abridged: as §1
The target is the same in test [8]. Description: Inhibition of HSP90-mediated antiapoptotic activity in human NCI-H187 cells assessed as subG1 accumulation at 5 uM after 72 hrs by propidium iodide staining-based flow cytometry. The test is classed as cell-based. The gist of the method: as §1
Test [9] shares this target. Put plainly: Inhibition of HSP90-mediated antiapoptotic activity in human NCI-H526 cells assessed as mitochondrial membrane depolarization at 10 uM after 72 hrs by JC-1 staining-based flow cytometry in presence of broad-spectrum caspase inhibitor Boc-D-FMK. The test is classed as cell-based. The procedure, abridged: (§3)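 NCI-H526 cells pretreated for 3 h with Boc-D-FMK (100 µM), then exposed to 10 µM for 72 h. Flow cytometry after JC-1 staining for mitochondrial potential and after propidium iodide staining for DNA content. n = 3.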

Test [10] shares this target. Put plainly: Inhibition of HSP90-mediated antiapoptotic activity in human NCI-H526 cells assessed as induction of cell death at 10 uM after 72 hrs by propidium iodide staining-based flow cytometry in presence of broad-spectrum caspase inhibitor Boc-D-FMK. The procedure, abridged:
as §3

For test [11] the target is unchanged. Put plainly: Inhibition of HSP90-mediated antiapoptotic activity in human NCI-H526 cells assessed as induction of PARP cleavage at 10 uM after 72 hrs by fluorescence assay in presence of caspase-9 inhibitor Z-LEHD-FMK. The test is classed as cell-based.
Test [12] shares this target. Put plainly: Effect on HSP90-mediated survivin expression in human NCI-H526 cells at 25 uM after 24 hrs by Western blot analysis. The test is classed as cell-based. The gist of the method: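 NCI-H526 cells were exposed for 24 h to drug or DMSO vehicle. Lysates were made in 50 mM Tris pH 7.4, 150 mM NaCl, 1% NP-40 and quantified by BCA. Western blot used 20–100 µg protein per lane, with β-actin as loading control.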

The target is the same in test [13]. Put plainly: Inhibition of HSP90-mediated antiapoptotic activity in human NCI-H526 cells assessed as induction of Akt degradation at 10 uM after 24 hrs by Western blot analysis. In kind it is cell-based. Background: A western blot detects proteins with antibodies after separation by electrophoresis.
Test [14] has the same target. Put plainly: Inhibition of HSP90-mediated antiapoptotic activity in human NCI-H526 cells assessed as reduction in BAD phosphorylation at 10 uM after 24 hrs by Western blot analysis. The test is classed as cell-based.
The target is the same in test [15]. Put plainly: Inhibition of HSP90-mediated antiapoptotic activity in human NCI-H526 cells assessed as reduction in BAD phosphorylation at 20 uM after 24 hrs by Western blot analysis. The test is classed as cell-based.
For test [16] the target is unchanged. Put plainly: Inhibition of HSP90-mediated antiapoptotic activity in human NCI-H526 cells assessed as disruption of protein-Apaf-1 complex at 50 uM after 24 hrs by Western blot analysis. In kind it is cell-based. The gist of the method:
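NCI-H526 cells treated for 24 h with vehicle or inhibitors (20 µM or 50 µM). Proteins isolated with Apaf-1-specific antibody and whole lysates analysed by western blot. n = 3.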

For test [17] the target is unchanged. Description: Inhibition of HSP90-mediated antiapoptotic activity in human SKBR3 cells assessed as induction of cell growth arrest at 50 uM after 24 hrs by propidium iodide staining-based flow cytometry. To be noted: SK-BR-3.
Test [18] shares this target. Put plainly: Inhibition of HSP90-mediated antiapoptotic activity in human SKBR3 cells assessed as induction of caspase-9 cleavage at 50 uM after 24 hrs by Western blot analysis. In kind it is cell-based. To be noted: SK-BR-3. The procedure, abridged: (§4)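 SKBr3 cells at 60–70% confluence were exposed to drug or DMSO vehicle. Lysis was in 50 mM Tris pH 7.4, 150 mM NaCl, 1% NP-40, with protein measured by BCA. Lysates of 20–100 µg were run on SDS-PAGE, blotted to nitrocellulose, probed with primary antibodies and detected with a peroxidase-conjugated secondary (1:5,000). Loading was checked with β-actin or PI(3)K p85.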

Test [19] has the same target. Put plainly: Inhibition of HSP90-mediated antiapoptotic activity in human SKBR3 cells assessed as induction of PARP cleavage at 50 uM after 24 hrs by Western blot analysis. In kind it is cell-based. To be noted: SK-BR-3. The procedure, abridged: as §4
The target is the same in test [20]. Description: Inhibition of HSP90-mediated antiapoptotic activity in human MCF7 cells assessed as induction of caspase-9 cleavage at 400 uM after 24 hrs by Western blot analysis. In kind it is cell-based.
For another test, the system named is SK-BR-3. Description: Inhibition of HSP70-mediated antiapoptotic activity in human SKBR3 cells assessed as induction of caspase-3 cleavage after 24 hrs by Western blot analysis. In kind it is cell-based. The gist of the method:
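SKBr3 cells were treated for 24 h. Lysates were probed by western blot for caspase-3 and PARP cleavage. Apaf-1 complexes were pulled down with Apaf-1 antibody (with control IgG) and immunoblotted.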

Test [21] deals with NCI-H526. Description: Inhibition of HSP70-mediated antiapoptotic activity in human NCI-H526 cells assessed as induction of caspase-3 cleavage after 24 hrs by Western blot analysis. In kind it is cell-based. The gist of the method:
(§5)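 NCI-H526 cells were treated for 24 h. PARP and caspase-3 cleavage were read by western blot of lysates in Tris/NaCl/NP-40 buffer. Apaf-1 complexes were immunoprecipitated with Apaf-1 antibody, using control IgG, then blotted.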

For test [22], the system named is NCI-H526. Put plainly: Inhibition of HSP70-mediated antiapoptotic activity in human NCI-H526 cells assessed as induction of PARP cleavage after 24 hrs by Western blot analysis. The test is classed as cell-based. The procedure, abridged:
as §5

Each structure is given as a SMILES string. Calls of active or inactive are those of the source. The rule behind the calls is not given here.

Sequence of Heat shock protein HSP 90-beta (Homo sapiens) (P08238 whole entry): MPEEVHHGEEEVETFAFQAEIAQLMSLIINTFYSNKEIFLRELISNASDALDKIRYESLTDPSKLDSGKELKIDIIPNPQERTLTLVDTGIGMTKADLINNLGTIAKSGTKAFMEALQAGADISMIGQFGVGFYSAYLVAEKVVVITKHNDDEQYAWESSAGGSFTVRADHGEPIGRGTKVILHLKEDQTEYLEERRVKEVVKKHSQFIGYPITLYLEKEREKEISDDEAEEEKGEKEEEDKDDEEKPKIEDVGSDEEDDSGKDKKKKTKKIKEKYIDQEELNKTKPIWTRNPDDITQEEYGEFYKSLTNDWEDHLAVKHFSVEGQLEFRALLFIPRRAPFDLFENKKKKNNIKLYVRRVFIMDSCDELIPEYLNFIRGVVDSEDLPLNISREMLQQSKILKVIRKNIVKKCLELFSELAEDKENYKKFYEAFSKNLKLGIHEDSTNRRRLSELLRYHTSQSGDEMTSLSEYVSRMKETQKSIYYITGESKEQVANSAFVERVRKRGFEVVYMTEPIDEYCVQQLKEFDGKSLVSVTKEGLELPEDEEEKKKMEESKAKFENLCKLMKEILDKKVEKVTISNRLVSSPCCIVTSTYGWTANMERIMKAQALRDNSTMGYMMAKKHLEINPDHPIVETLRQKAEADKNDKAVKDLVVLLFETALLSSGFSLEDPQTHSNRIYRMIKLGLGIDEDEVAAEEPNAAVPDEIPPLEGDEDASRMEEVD

Take `O=CN1CC/C(=C/c2ccc3c(c2)OCO3)C1=O`: the outcome in [1], in [2], in test [3], in test [4], in [5] and in [6] was inactive. Also, the outcome in [7], in test [8], in test [9], in test [10], in test [11] and in test [12] was inactive. Also, the outcome in [13], in [14], in [15], in test [16], in test [17] and in [18] was inactive. Besides, the result in test [19] and in test [20] was inactive. Further, the inhibition entry in the test with SK-BR-3 is “Active”. Besides, the inhibition result in the test with NCI-H526 [21] and in the test with NCI-H526 [22] was “inactive” throughout.
